{
  "source": "paper PMC3790647",
  "about": "(Clinical cancer research : an official journal of the …, 2013)",
  "key": {"HDAC enzyme": {"tested_on": "HDAC enzyme", "assay": "Cellular HDAC enzyme activity assay in patient blood cells", "assay_type": "in vivo, human", "details": "plasma concentration, 2 hour post-dose on day 1, all dose levels, Hill model", "method_in_brief": "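Whole citrate blood (1 ml) was incubated 2 h at 37°C with fluorogenic substrate Boc-K(Ac)-AMC, then erythrocytes were lysed and cells stored at −80°C. Developer reagent lysed cells and released fluorescence from the deacetylated substrate, read by fluorimetry. Untreated control was set as 100% activity and 10 μM trichostatin A as 100% inhibition. Sampling: C1D1 pre-dose, 2, 5, 8, 24 h; C1D5; C4D5.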"}, "multiple myeloma cells": {"tested_on": "multiple myeloma cells", "details": "cited from earlier work"}, "advanced solid tumors": {"tested_on": "advanced solid tumors", "assay": "Tumor response by RECIST 1.0", "assay_type": "in vivo, human", "method_in_brief": "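Patients with at least one RECIST-measurable lesion and progressive disease at entry had CT and/or MRI every 8 weeks for up to 6 months of treatment, then every 12 weeks. Response was scored by RECIST 1.0. Dosing was oral once daily on days 1–5 every 14 days, 100–800 mg.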"}, "[1]": {"tested_on": "relapsed/refractory Hodgkin lymphoma", "details": "cited from earlier work"}},
  "data": [
    {"compound": "CN(C)Cc1ccc(S(=O)(=O)n2ccc(/C=C/C(=O)NO)c2)cc1", "note": "[resminostat]", "values": [
      {"measurement": "Resminostat concentration at 50% of HDAC enzyme inhibition", "setting": "HDAC enzyme", "result": 306, "unit": "ng/mL"},
      {"measurement": "Apoptosis signalling (Bim, Bax, Caspases 3, 8 and 9 up; Bcl-xL down)", "setting": "multiple myeloma cells", "result": "pro-apoptotic signals were seen"},
      {"measurement": "Patients who achieved SD", "setting": "advanced solid tumors; 600 mg dose group", "result": "Three of 3"},
      {"measurement": "Patients with stable disease (SD) lasting >8 weeks", "setting": "advanced solid tumors; all dose levels, 95% CI: 34–80", "result": 58, "unit": "%"},
      {"measurement": "Reduction in the sum of the longest diameters of tumor target lesions", "setting": "advanced solid tumors; one patient with metastatic thymoma", "result": 27, "unit": "%"},
      {"measurement": "Time on study with SD", "setting": "advanced solid tumors; patient with liposarcoma, 31 cycles", "result": 14.2, "unit": "months"},
      {"measurement": "Objective response rate (Cheson criteria, independent central review, interim analysis)", "setting": "[1]; 11 of 33 evaluable patients", "result": 33, "unit": "%"},
      {"measurement": "Clinical benefit rate", "setting": "[1]; 18 of 33 patients", "result": 55, "unit": "%"}
    ]}
  ]
}
